In general, IC50 refers to the point on the concentration scale where inhibition reaches its midpoint. A low value points to inhibition by little substance.

Calls of active or inactive are those of the source.

This note sets out measurements from ChEMBL document CHEMBL2202986, “Guaianolide sesquiterpene lactones, a source to discover agents that selectively inhibit acute myelogenous leukemia stem and progenitor cells” (J Med Chem, 2012).

A short description of series [1]: Drug degradation at pH 7.4 assessed as release of PTL after 3 hrs. It is filed as physicochemical. The conditions noted are these: buffer, pH 7.4, 3 h.
The next series has as its system HL-60. Briefly: Cytotoxicity against human HL60 cells after 18 hrs by annexin-V labeling-based flow cytometry. It is filed as functional, cell-based. Conditions: HL-60, 18 h. (Flow cytometry measures light scatter and fluorescence of single cells or particles in a stream.)
Series [2] in a line: Cytotoxicity against human HL60/A cells after 18 hrs by annexin-V labeling-based flow cytometry. It is filed as functional, cell-based.
Series [3] is described as follows: Cytotoxicity against human leukemia stem/progenitor cells assessed as cell viability at 5 uM after 18 hrs by annexin-V labeling-based flow cytometry. It is filed as functional. The conditions noted are these: in the assay text read “leukemia cells” for “leukemia stem/progenitor cells”, read-out: Activity. The method, boiled down: (§1)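 Primary leukemia cells from AML patient blood were treated for 18 h in serum-free IMDM, then stained with CD34-APC and CD38-PECy7 for 30 min. After washing in cold PBS, cells were labelled with Annexin-V–FITC/PI for 15 min at room temperature and read by flow cytometry. Viability of total and CD34⁺ cells was normalized to untreated controls (mean, SD).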

A short description of series [4]: Cytotoxicity against human leukemia cells assessed as cell viability at 10 uM after 18 hrs by annexin-V labeling-based flow cytometry.
Series [5] can be described thus: Cytotoxicity against human leukemia stem/progenitor cells assessed as viable CD34+ cells at 5 uM after 18 hrs by annexin-V labeling-based flow cytometry. It is filed as functional, CD34+ cell. The method, boiled down:
as §1

The nature of series [6]: Cytotoxicity against human leukemia stem/progenitor cells assessed as viable CD34+ cells at 10 uM after 18 hrs by annexin-V labeling-based flow cytometry. It is filed as functional, CD34+ cell.
Series [7] in a line: Reduction in colony forming units of leukemia stem/progenitor cells at 5 uM after 15 to 20 days. It is filed as functional, Homo sapiens. The method, boiled down:
(§2)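 Mononuclear cells from AML patient […] were exposed to drug for 18 h in serum-free IMDM, then plated in triplicate in M3434 methylcellulose. Total colonies (CFC-Mix, CFC-GM, CFC-G, CFC-M, BFU-E) were scored by morphology after 15−20 days.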

The nature of series [8]: Induction of apoptosis in CD34+ leukemia stem/progenitor cells assessed as necrotic cells at 10 uM using annexin V/propidium iodide by flow cytometry. It is filed as functional, Homo sapiens. The method, boiled down:
(§3)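 Primary AML patient cells were exposed to 10 μM compound for 18 h in IMDM, then stained with CD34-APC/CD38-PECy7. Annexin-V–FITC/PI was added and incubated for 15 min at room temperature before flow cytometry. Quadrants were defined as Q1 necrotic, Q2 late apoptotic, Q3 early apoptotic and Q4 viable.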

Series [9] in a line: Reduction in colony forming units of leukemia stem/progenitor cells at 10 uM after 15 to 20 days. It is filed as functional, Homo sapiens. The method, boiled down:
as §2

The nature of series [10]: Cytotoxicity against human CD34+ hematopioetic stem cells at 5 uM by immunostaining method. It is filed as cell-based. The method, boiled down: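 Mononuclear cells were Ficoll-isolated from umbilical cord blood of a normal donor, cryopreserved, then rested in serum-free IMDM for 1 h. Cells were treated for 18 h in IMDM, stained with CD34-APC for 30 min, and labelled with Annexin-V–FITC/PI for 15 min at room temperature. Read by flow cytometry, normalized to vehicle, done in triplicate.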

Series [11] can be described thus: Induction of apoptosis in CD34+ leukemia stem/progenitor cells assessed as viable cells at 10 uM using annexin V/propidium iodide by flow cytometry. It is filed as functional. The conditions noted are these: Homo sapiens; read-out: Activity. The method, boiled down: as §3
A short description of series [12]: Cytotoxicity against human leukemia stem/progenitor cells assessed as viable CD34+ cells at 10 uM after 18 hrs by annexin-V labeling-based flow cytometry relative to control. It is filed as functional, CD34+ cell.
Series [13] in a line: Cytotoxicity against human leukemia stem/progenitor cells assessed as viable CD34+CD38- cells at 10 uM after 18 hrs by annexin-V labeling-based flow cytometry relative to control. It is filed as functional.
The test system of another series is Homo sapiens. The series is described as follows: Antitumor activity against human leukemia stem/progenitor cells xenografted in NOD/SCID mouse assessed as reduction of CD45+CD33+ cells in spleen compound pretreated for 18 hrs before grafting process measured after 8 weeks. It is filed as functional, tissue-based. The procedure, abridged: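 Fresh primary AML patient cells were exposed for 18 h to saline or compound. Equal numbers of surviving cells were then injected iv into NOD/SCID mice. After 8 weeks the mice were sacrificed, and the spleen CD33⁺CD45⁺ human cells were quantified by flow cytometry, with each animal analysed individually.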
Background: In xenograft studies the graft and the host belong to different species.

The nature of series [14]: Induction of apoptosis in CD34+ leukemia stem/progenitor cells assessed as late apoptotic cells at 10 uM using annexin V/propidium iodide by flow cytometry. It is filed as functional, Homo sapiens. The procedure, abridged:
as §3

The nature of series [15]: Induction of apoptosis in CD34+ leukemia stem/progenitor cells assessed as early apoptotic cells at 10 uM using annexin V/propidium iodide by flow cytometry. It is filed as functional, Homo sapiens. The procedure, abridged: as §3

Consider `C/C1=C\CC[C@@]2(C)O[C@@H]2[C@H]2OC(=O)[C@@H](Cn3cc(-c4cccc(N)c4)nn3)[C@@H]2CC1`, for which the Drug degradation entry in [1] is reported as “Not Active”. For the same compound, the IC50 with HL-60 was > 50 µM; in series [2], > 100 µM.

`C/C1=C\CC[C@@]2(C)O[C@@H]2[C@H]2OC(=O)[C@@H](Cn3cc(-c4ccccc4)nn3)[C@@H]2CC1`: the Drug degradation entry in [1] is given as “Not Active”. The IC50 in the series on HL-60 is > 50 µM; in series [2], > 100 µM.

Take `C/C1=C\CC[C@@]2(C)O[C@@H]2[C@H]2OC(=O)[C@@H](Cn3cc(CCCCO)nn3)[C@@H]2CC1`: the Drug degradation entry in [1] was “Not Active”. The IC50 in the series on HL-60 was > 50 µM; in series [2] it was > 100 µM.

For the compound `C/C1=C\CC[C@@]2(C)O[C@@H]2[C@H]2OC(=O)[C@@H](Cn3cc(CO)nn3)[C@@H]2CC1`, the Drug degradation result in series [1] was “Not Active”. Also, the half-inhibitory concentration (IC50) in the series with HL-60 is > 50 µM; in series [2], > 100 µM.

On to `C/C1=C\CC[C@@]2(C)O[C@@H]2[C@H]2OC(=O)[C@@H](CN=[N+]=[N-])[C@@H]2CC1`, for which the viability at 5 µM in [3] came to 31.5%. Further, in series [1], the Drug degradation entry is on record as “Active”. The viability at 10 µM in [4] is 22.8%. Further, the Activity in series [5] turned out to be 28.4%; in series [6], 17.5%. Besides, the figures for the IC50 (with HL-60; in series [2]) were 4.3 µM and 5.9 µM, respectively.

Take `C=C1C(=O)O[C@H]2[C@H]1CCC(C)=C1CC[C@@](C)(OC)[C@@H]12`: the viability at 5 µM in [3] stood at 34.1%. Moreover, the viability at 10 µM in series [4] is 10.8%. Besides, the Activity in [5] stood at 25.5%; in series [6], 2.1%. The figures for the IC50 (in the series with HL-60; in [2]) were 9.9 µM and 10.2 µM, respectively.

In the case of `CC1=C2CC[C@@](C)(O)[C@@H]2[C@H]2OC(=O)[C@@H](CN=[N+]=[N-])[C@@H]2CC1`, in series [3], the viability at 5 µM was found to be 64.3%. The viability at 10 µM in series [4] is 53.1%. The results for the Activity in series [5] and in series [6] were 26.3% and 11.2%, respectively. The IC50 amounted to 6.2 µM in the series with HL-60 and 6.7 µM in [2].

With `CC1=C2CC[C@@](C)(O)[C@@H]2[C@H]2OC(=O)[C@@H](C)[C@@H]2CC1`, the viability at 5 µM in [3] turned out to be 85%. Also, in series [4], the viability at 10 µM turned out to be 70.8%. In addition, the figures for the Activity in series [5] and in series [6] were 83.1% and 74.4%, respectively. Also, the IC50 (in the series on HL-60; in series [2]) was > 50 µM each time.

Take `C=C1C(=O)O[C@@H]2[C@@H]3[C@@H](CC[C@@]3(C)O)[C@](C)(OC)CC[C@@H]12`: the viability at 5 µM in series [3] came to 96.5%. Moreover, in [4], the viability at 10 µM was 75.2%. Further, the Activity in series [5] stood at 95.8%; in [6] it was 76.3%. Further, the values for the IC50 (in the series on HL-60; in series [2]) were 9.4 µM and 11.2 µM, respectively.

Consider `C=C1CC[C@H]2C(=C)C(=O)O[C@@H]2[C@]2(O)[C@@H]1CC[C@@H]2C`, for which, in series [3], the viability at 5 µM worked out at 70.7%. Besides, in series [4], the viability at 10 µM is 49.7%. Further, the figures for the Activity in series [5] and in [6] were 67.9% and 44.5%, respectively. In addition, the IC50 was 4.5 µM in the series with HL-60 and 6.4 µM in [2].

On to `C=C1C(=O)O[C@@H]2C=C(CCC(C)=O)[C@@H](C)CC[C@@H]12`, for which the viability at 5 µM in series [3] came to 83.2%. Moreover, the viability at 10 µM in series [4] is 72%. Besides, the Activity in series [5] is 81.5%; in [6], 70.9%. Further, the IC50 (in the series with HL-60; in [2]) was > 50 µM each time.

Take `C=C1C(=O)O[C@@H]2[C@@H]3[C@@H](CC[C@@]3(C)O)C(=C)CC[C@@H]12`: the viability at 5 µM in [3] stood at 61.6%. Moreover, in series [4], the viability at 10 µM was 30.6%. For the same compound, the Activity was 53.7% in series [5] and 22.6% in [6]. For the same compound, the results for the 50% inhibitory concentration (IC50) (in the series on HL-60; in series [2]) were 9.4 µM and 9.9 µM, respectively.

For the compound `C=C1C(=O)O[C@@H]2[C@@H]3[C@@H](CC[C@@]3(C)O)[C@](C)(O)CC[C@@H]12`, the viability at 5 µM in series [3] was determined as 88.5%. For the same compound, the viability at 10 µM in series [4] turned out to be 89.9%. Besides, the values for the Activity in series [5] and in series [6] were 84.9% and 84.8%, respectively. The half-inhibitory concentration (IC50) was 21.9 µM with HL-60 and 17.9 µM in series [2].

For `C=C1C(=O)O[C@@H]2C3O[C@]3(C)CC/C=C(\C)CC[C@@H]12` (some centres undefined), the CFU came to 2 in series [7] and 0 in series [9]. Further, the viability at 5 µM in series [3] was 18%. The Activity in series [8] is given as 0.046%; in [10], “Non-toxic”; in series [14], 27.8%; in [5], 13.2%; in series [6] it was 4.7%; in [15], 60.3%. In addition, the viability at 10 µM in series [11] was found to be 1.73%; in series [4], 8.3%. The “fold change (FC)” value in [12] stood at 3.8; in series [13], 2.6. Also, in the series with Homo sapiens, the outcome was Active. Besides, the results for the IC50 (with HL-60; in [2]) were 3.7 µM and 4.1 µM, respectively.

Regarding `C=C1CC[C@@H]2[C@](C)(CO)[C@H](O)CC[C@@]2(C)[C@@H]1C/C=C1/C(=O)OC[C@H]1O` [ANDROGRAPHOLIDE], the IC50 in the series on HL-60 turned out to be 27 µM; in series [2] it was 23.3 µM.

As to `C=C1C(=O)O[C@@H]2[C@H]3C(C)=CC[C@@]34O[C@@]4(C)CC[C@@H]12` [ARGLABIN], the “fold change (FC)” value was 1.8 in series [12] and 1.9 in [13]. Besides, in [4], the viability at 10 µM is 20%. Further, the Activity in [6] was determined as 10.7%.

Take `C[C@@H]1CC[C@H]2[C@@H](C)C(=O)O[C@@H]3O[C@@]4(C)CC[C@@H]1[C@]32OO4` [ARTEMISININ]: the IC50 (in the series with HL-60; in series [2]) was > 50 µM in each case.

As for `C=C1C(=O)O[C@@H]2/C=C(\C)CC/C=C(\C)CC[C@@H]12` [COSTUNOLIDE], the viability at 5 µM in series [3] worked out at 25.8%. The viability at 10 µM in series [4] was 13.4%. Also, the values for the Activity in [5] and in [6] were 18.8% and 7.5%, respectively. The results for the IC50 (with HL-60; in series [2]) were 7.7 µM and 5.8 µM, respectively.

As for `C=C1CC[C@H]2C(=C)CC[C@H]3C(=C)C(=O)O[C@@H]3[C@@H]12` [DEHYDROCOSTUSLACTONE], the viability at 5 µM in series [3] is 6.1%. For the same compound, in series [4], the viability at 10 µM was found to be 6.4%. Also, the Activity in series [5] is listed as 2.9%; in series [6] it was 3.8%. Moreover, the IC50 was 5.3 µM in the series on HL-60 and 3.7 µM in [2].

As for `C=C1CC(=O)OC1=O` [ITACONIC ANHYDRIDE], the IC50 (with HL-60; in series [2]) was > 50 µM throughout.

For `CCCCC/C=C/C=C/C(=O)N1CCCC1` [SARMENTINE], the IC50 (in the series with HL-60; in series [2]) was > 50 µM each time.

For `C=C1CCOC1=O` [TULIPALINE A], the figures for the half-maximal inhibitory concentration (IC50) (with HL-60; in series [2]) were 35 µM and 28.8 µM, respectively.
